Active and inactive are the calls of the source. The calls are words filed in the database; no cut-off is given here.
Columns and labels:
[1] = Binding affinity to 5'-Pu22-3' c-myc G-quadruplex DNA (unknown origin) assessed as induction of parallel c-myc G-quadruplex conformation at 2 equiv after 6 hrs in absence of KCl by CD-spectroscopic analysis
Procedure, shortened: (§1)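 Pu22 at 3 μM final in 10 mM Tris-HCl buffer with ligand at 2 equiv, with 100 mM KCl or without KCl; heated 95 °C 5 min, slowly cooled, held ≥6 h; CD spectra 230–330 nm, 1 mm quartz cell, 1 nm bandwidth and step, 0.5 s/point, average of two scans.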

[2] = Cytotoxicity against human A549 cells assessed as reduction in cell viability after 48 hrs by MTT assay; assay type: functional, cell-based; details: A549, 48 h
[3] = Selectivity ratio of Kd for double stranded DNA (unknown origin) to Kd for biotinylated 5'-Pu22-3'-labelled c-myc G-quadruplex DNA
[4] = Binding affinity to 5'-FPu22T-3'-labelled c-myc G-quadruplex DNA (unknown origin) assessed as change in melting temperature at 2 uM in presence ds26 DNA of by FRET assay
Procedure, shortened: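 FRET melting of 0.4 μM labelled FPu22T with ligand 2.0 μM, alone or with 10-fold (4 μM), 50-fold (20 μM) or 100-fold (40 μM) excess unlabelled duplex ds26 as competitor; Tris-HCl 10 mM pH 7.4 with 10 or 60 mM KCl; ex 470/em 530 nm read every 1 °C from 37–99 °C, 30 s hold; ΔTm = Tm(DNA+ligand) − Tm(DNA).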

[5] = Cytotoxicity against human CA46 cells assessed as reduction in cell viability after 48 hrs by MTT assay; assay type: functional, cell-based; details: CA46, 48 h
[6] = Binding affinity to biotinylated double stranded DNA (unknown origin) after 240 secs by SPR assay
Procedure, shortened: (§2)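 SPR: biotinylated Pu22 and biotinylated duplex folded in 50 mM Tris-HCl pH 7.4, 150 mM KCl, 0.005% Tween20, captured (~1000 RU) on separate flow cells with a blank reference; ligand 0.0625–10 μM in running buffer, 240 s association then 240 s dissociation at 25 °C; equilibrium KD derived.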

[7] = Binding affinity to 5'-Pu22-3' c-myc G-quadruplex DNA (unknown origin) assessed as maintainance of parallel c-myc G-quadruplex conformation at 2 equiv after 6 hrs in presence of KCl by CD-spectroscopic analysis; procedure, shortened: as §1
[8] = Drug uptake in human HeLa cells at 10 uM after 48 hrs
[9] = Cytotoxicity against mouse primary mesangial cells assessed as reduction in cell viability after 48 hrs by MTT assay; assay type: toxicity
[10] = Binding affinity to F10T duplex DNA (unknown origin) assessed as change in melting temperature by FRET assay
Procedure, shortened: (§3)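 Fluorescence melting on real-time PCR instrument; 0.4 μM labelled oligonucleotide (FPu22T or duplex-forming F10T), ligand 2.0 μM, in 10 mM Tris-HCl pH 7.4 with 10 or 60 mM KCl; ex 470/em 530 nm at 1 °C steps over 37–99 °C, 30 s equilibration each; ΔTm = Tm(DNA+ligand) − Tm(DNA).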

[11] = Binding affinity to 5'-FPu22T-3'-labelled c-myc G-quadruplex DNA (unknown origin) assessed as change in melting temperature by FRET assay; procedure, shortened: as §3
[12] = Cytotoxicity against human HeLa cells assessed as reduction in cell viability after 48 hrs by MTT assay; assay type: functional, cell-based
[13] = Cytotoxicity against human Raji cells assessed as reduction in cell viability after 48 hrs by MTT assay; assay type: functional, cell-based
[14] = Binding affinity to biotinylated 5'-Pu22-3'-labelled c-myc G-quadruplex DNA (unknown origin) after 240 secs by SPR assay; procedure, shortened: as §2
[15] = Cell cycle arrest in human HeLa cells assessed as accumulation at G0/G1 phase after 48 hrs by propidium iodide based FACS analysis (reference value: 30.8 %); assay type: functional
HeLa [16] = test: Cytotoxicity against human HeLa cells assessed as cell growth inhibition at 1.25 to 10 uM after 80 hrs by RTCA assay; assay type: functional, cell-based
[17] = Cell cycle arrest in human HeLa cells assessed as accumulation at G2/M phase at 2.5 uM after 48 hrs by propidium iodide based FACS analysis (reference value: 33.7 %); assay type: functional
[18] = Cell cycle arrest in human HeLa cells assessed as accumulation at S phase after 48 hrs by propidium iodide based FACS analysis (reference value: 23.1 %); assay type: functional
[19] = Cell cycle arrest in human HeLa cells assessed as accumulation at G0/G1 phase at 2.5 uM after 48 hrs by propidium iodide based FACS analysis (reference value: 35.9 %); assay type: functional
HeLa [20] = test: Binding affinity to c-myc G-quadruplex DNA in human HeLa cells assessed as inhibition of c-myc transcription after 3 hrs by RT-PCR analysis; assay type: cell-based
Procedure, shortened: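 HeLa (2×10^5/well) treated 3 h with 1.25–10 μM or DMSO; total RNA oligo-dT primed, M-MLV reverse transcribed (70 °C 10 min; 42 °C 1 h; 70 °C 15 min); c-myc and β-actin (internal control) amplified by real-time PCR, products run on 1.5% agarose.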

[21] = Cell cycle arrest in human HeLa cells assessed as accumulation at G2/M phase after 24 hrs by propidium iodide based FACS analysis (reference value: 46.1 %); assay type: functional
[22] = Cell cycle arrest in human HeLa cells assessed as accumulation at S phase at 2.5 uM after 48 hrs by propidium iodide based FACS analysis (reference value: 28.6 %); assay type: functional
[23] = Cell cycle arrest in human HeLa cells assessed as accumulation at G0/G1 phase at 1.25 uM after 48 hrs by propidium iodide based FACS analysis (reference value: 35.9 %); assay type: functional
HeLa [24] = test: Binding affinity to c-myc G-quadruplex DNA in human HeLa cells assessed as reduction in c-myc gene expression at 1.25 to 10 uM after 6 hrs by Western blot analysis; assay type: cell-based
Procedure, shortened: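 HeLa treated 6 h at 0–10 μM; lysates BCA-quantified, 20 μg protein on 12% SDS–PAGE, transferred to nitrocellulose, blocked in 5% BSA/TBS-Tween; probed with anti-c-myc and anti-GAPDH (loading control), HRP secondary, chemiluminescent detection.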

[25] = Cell cycle arrest in human HeLa cells assessed as accumulation at G0/G1 phase after 24 hrs by propidium iodide based FACS analysis (reference value: 30.8 %); assay type: functional
[26] = Cell cycle arrest in human HeLa cells assessed as accumulation at S phase after 12 hrs by propidium iodide based FACS analysis (reference value: 23.1 %); assay type: functional
[27] = Cell cycle arrest in human HeLa cells assessed as accumulation at G2/M phase at 1.25 uM after 48 hrs by propidium iodide based FACS analysis (reference value: 33.7 %); assay type: functional
Mus musculus = species: Mus musculus; test: Cytotoxicity against mouse primary mesangial cells assessed as cell growth inhibition at 1.25 to 10 uM after 80 hrs by RTCA assay; assay type: toxicity, cell-based
[28] = Cell cycle arrest in human HeLa cells assessed as accumulation at G0/G1 phase at 5 uM after 48 hrs by propidium iodide based FACS analysis (reference value: 35.9 %); assay type: functional
[29] = Cell cycle arrest in human HeLa cells assessed as accumulation at S phase at 1.25 uM after 48 hrs by propidium iodide based FACS analysis (reference value: 28.6 %); assay type: functional
[30] = Cell cycle arrest in human HeLa cells assessed as accumulation at G2/M phase at 5 uM after 48 hrs by propidium iodide based FACS analysis (reference value: 33.7 %); assay type: functional
[31] = Cell cycle arrest in human HeLa cells assessed as accumulation at G2/M phase after 48 hrs by propidium iodide based FACS analysis (reference value: 46.1 %); assay type: functional
[32] = Cell cycle arrest in human HeLa cells assessed as accumulation at G0/G1 phase after 12 hrs by propidium iodide based FACS analysis (reference value: 30.8 %); assay type: functional
[33] = Cell cycle arrest in human HeLa cells assessed as accumulation at S phase after 24 hrs by propidium iodide based FACS analysis (reference value: 23.1 %); assay type: functional
[34] = Cell cycle arrest in human HeLa cells assessed as accumulation at G2/M phase after 12 hrs by propidium iodide based FACS analysis (reference value: 46.1 %); assay type: functional
[35] = Cell cycle arrest in human HeLa cells assessed as accumulation at S phase at 5 uM after 48 hrs by propidium iodide based FACS analysis (reference value: 28.6 %); assay type: functional

For `O=C(CCN1CCCC1)Nc1ccc(Nc2nc(-c3ccccc3NC(=O)CCN3CCCC3)nc3ccccc23)cc1`, the Activity [1] was “Active”, the IC50 [2] was 26.6 µM and the Selectivity ratio [3] was greater than 50. The Activity [4] was “Active”, the IC50 [5] was 7.2 µM and the Kd [6] was greater than 10 µM. For the same compound, the Activity [7] was “Active”, the Drug uptake [8] was “Active” and the IC50 at 48 h [9] was 23.3 µM. It also gave a ΔTm [10] of 0.9 °C, a ΔTm [11] of 14.2 °C and an IC50 [12] of 7 µM. The IC50 [13] was 4 µM and the Kd [14] was 0.2 µM.

For `O=C(CCN1CCCCC1)Nc1ccc(Nc2nc(-c3ccccc3NC(=O)CCN3CCCCC3)nc3ccccc23)cc1`, the Activity [1] was “Active”, the IC50 [2] was 7.5 µM and the Selectivity ratio [3] was greater than 45.4. The Activity [4] was “Active”, the IC50 [5] was 4.5 µM and the Kd [6] was greater than 10 µM. The Activity [7] was “Active”, the IC50 at 48 h [9] was 6.3 µM and the ΔTm [10] was 1.4 °C. For the same compound, the ΔTm [11] was 17.9 °C, the IC50 [12] was 7.4 µM and the IC50 [13] was 1.3 µM. It also gave a Kd [14] of 0.22 µM.

In the case of `O=C(CN1CCCC1)Nc1ccc(Nc2nc(-c3ccccc3NC(=O)CN3CCCC3)nc3ccccc23)cc1`, the Activity [1] is reported as “Active”, the IC50 [2] is reported as 18.7 µM and the Selectivity ratio [3] is reported as greater than 62.5. For the same compound, the Activity [4] was “Active”, the IC50 [5] was 1.8 µM and the Kd [6] was greater than 10 µM. For the same compound, the Activity [7] was “Active”, the Drug uptake [8] was “Active” and the IC50 at 48 h [9] was 16.5 µM. It also gave a ΔTm [10] of 0.6 °C, a ΔTm [11] of 13.3 °C and an IC50 [12] of 2.9 µM. It also gave an IC50 [13] of 1.9 µM and a Kd [14] of 0.16 µM.

With `CCN(CC)CCC(=O)Nc1ccc(Nc2nc(-c3ccccc3NC(=O)CCN(CC)CC)nc3ccccc23)cc1` the Activity [15] was 61.1%, the Activity [1] was “Active” and the “growth inhibition (GI)” value (HeLa [16]) was “Active”. The Activity [17] was 18.4%, the Activity [18] was 16.8% and the IC50 [2] was 5.9 µM. The Activity [19] was 48.9%, the inhibition (HeLa [20]) was “Dose-dependent effect” and the Activity [21] was 38.1%. The Activity [22] was 30.2%, the Selectivity ratio [3] was greater than 47.6 and the Activity [4] was “Active”. For the same compound, the Activity [23] was 48.4%, the IC50 [5] was 6.5 µM and the Kd [6] was greater than 10 µM. For the same compound, the Activity [7] was “Active”, the Drug uptake [8] was “Active” and the inhibition (HeLa [24]) was “Active”. The IC50 at 48 h [9] was 13.1 µM, the Activity [25] was 43.5% and the ΔTm [10] was 0.8 °C. For the same compound, the ΔTm [11] was 19.6 °C, the IC50 [12] was 4.4 µM and the Activity [26] was 19.4%. For the same compound, the Activity [27] was 22.2%, the Activity (Mus musculus) was “Non-Toxic” and the Activity [28] was 54.8%. For the same compound, the IC50 [13] was 3.1 µM, the Activity [29] was 26.4% and the Activity [30] was 12.7%. For the same compound, the Activity [31] was 22.1%, the Kd [14] was 0.21 µM and the Activity [32] was 41.8%. It also gave an Activity [33] of 18.4%, an Activity [34] of 38.8% and an Activity [35] of 29%.

From ChEMBL document CHEMBL3865800, “Design, synthesis and biological evaluation of 4-anilinoquinazoline derivatives as new c-myc G-quadruplex ligands” (Eur J Med Chem, 2016)
